Laboratory results: ChEMBL document CHEMBL5696442, “Discovery of type II inhibitors of TGFβ-activated kinase 1 (TAK1) and mitogen-activated protein kinase kinase kinase kinase 2 (MAP4K2)” (J Med Chem, 2015)
Active and inactive are the calls of the source. The calls are words filed in the database; no cut-off is given here.

How the values were obtained:
[1] = biological target: Calcium/calmodulin-dependent protein kinase type II subunit gamma (Homo sapiens) (UniProt Q13555); experiment: Inhibition of CaMK2g Lys1 labeling site harbouring KTSTQEYAAKIINTK in human Huh-7 cells at 1 uM by KiNativ Profiling analysis relative to control; type: cell-based
Sequence of Calcium/calmodulin-dependent protein kinase type II subunit gamma (Homo sapiens) (Q13555 whole entry): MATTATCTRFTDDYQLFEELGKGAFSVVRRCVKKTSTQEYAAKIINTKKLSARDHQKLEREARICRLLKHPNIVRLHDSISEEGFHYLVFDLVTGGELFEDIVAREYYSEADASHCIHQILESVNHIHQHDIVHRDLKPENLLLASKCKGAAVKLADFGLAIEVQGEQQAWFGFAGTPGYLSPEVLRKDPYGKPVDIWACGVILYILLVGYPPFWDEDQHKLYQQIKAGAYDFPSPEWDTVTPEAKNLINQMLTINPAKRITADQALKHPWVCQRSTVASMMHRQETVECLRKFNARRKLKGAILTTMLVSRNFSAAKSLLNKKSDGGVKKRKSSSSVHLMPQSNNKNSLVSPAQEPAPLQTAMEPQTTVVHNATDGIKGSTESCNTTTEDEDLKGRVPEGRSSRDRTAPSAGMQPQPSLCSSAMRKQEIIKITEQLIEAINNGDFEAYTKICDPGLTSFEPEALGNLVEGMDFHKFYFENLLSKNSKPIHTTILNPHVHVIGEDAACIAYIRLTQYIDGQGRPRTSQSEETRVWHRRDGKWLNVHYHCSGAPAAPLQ

[2] = Inhibition of p70S6K Lys2 labeling site in human Huh-7 cells at 1 uM by KiNativ Profiling analysis relative to control; details: condition cancer
[3] = biological target: T1, Phosphatidylinositol 5-phosphate 4-kinase type-2 gamma (Homo sapiens) (UniProt Q8TBX8); experiment: Inhibition of PIP4K2C ATP labeling site harbouring TLVIKEVSSEDIADMHSNLSNYHQYIVK in human Huh-7 cells at 1 uM by KiNativ Profiling analysis relative to control; type: cell-based
T1 sequence (whole entry): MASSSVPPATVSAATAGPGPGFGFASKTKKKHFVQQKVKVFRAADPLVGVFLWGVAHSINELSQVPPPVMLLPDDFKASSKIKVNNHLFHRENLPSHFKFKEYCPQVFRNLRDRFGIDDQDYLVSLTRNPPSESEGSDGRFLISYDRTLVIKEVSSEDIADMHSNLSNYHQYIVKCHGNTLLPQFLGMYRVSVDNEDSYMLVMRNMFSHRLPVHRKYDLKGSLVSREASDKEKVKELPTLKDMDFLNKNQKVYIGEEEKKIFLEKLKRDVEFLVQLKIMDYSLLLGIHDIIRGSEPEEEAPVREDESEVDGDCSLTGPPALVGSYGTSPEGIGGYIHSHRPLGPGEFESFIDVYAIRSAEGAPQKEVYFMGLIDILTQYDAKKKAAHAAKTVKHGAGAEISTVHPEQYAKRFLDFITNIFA

[4] = biological target: Rho-associated protein kinase 1 (Homo sapiens) (UniProt Q13464); experiment: Inhibition of ROCK1 Lys2 labeling site in human Huh-7 cells at 1 uM by KiNativ Profiling analysis relative to control; type: cell-based
Sequence of Rho-associated protein kinase 1 (Homo sapiens) (Q13464 2-1354 limits assumed): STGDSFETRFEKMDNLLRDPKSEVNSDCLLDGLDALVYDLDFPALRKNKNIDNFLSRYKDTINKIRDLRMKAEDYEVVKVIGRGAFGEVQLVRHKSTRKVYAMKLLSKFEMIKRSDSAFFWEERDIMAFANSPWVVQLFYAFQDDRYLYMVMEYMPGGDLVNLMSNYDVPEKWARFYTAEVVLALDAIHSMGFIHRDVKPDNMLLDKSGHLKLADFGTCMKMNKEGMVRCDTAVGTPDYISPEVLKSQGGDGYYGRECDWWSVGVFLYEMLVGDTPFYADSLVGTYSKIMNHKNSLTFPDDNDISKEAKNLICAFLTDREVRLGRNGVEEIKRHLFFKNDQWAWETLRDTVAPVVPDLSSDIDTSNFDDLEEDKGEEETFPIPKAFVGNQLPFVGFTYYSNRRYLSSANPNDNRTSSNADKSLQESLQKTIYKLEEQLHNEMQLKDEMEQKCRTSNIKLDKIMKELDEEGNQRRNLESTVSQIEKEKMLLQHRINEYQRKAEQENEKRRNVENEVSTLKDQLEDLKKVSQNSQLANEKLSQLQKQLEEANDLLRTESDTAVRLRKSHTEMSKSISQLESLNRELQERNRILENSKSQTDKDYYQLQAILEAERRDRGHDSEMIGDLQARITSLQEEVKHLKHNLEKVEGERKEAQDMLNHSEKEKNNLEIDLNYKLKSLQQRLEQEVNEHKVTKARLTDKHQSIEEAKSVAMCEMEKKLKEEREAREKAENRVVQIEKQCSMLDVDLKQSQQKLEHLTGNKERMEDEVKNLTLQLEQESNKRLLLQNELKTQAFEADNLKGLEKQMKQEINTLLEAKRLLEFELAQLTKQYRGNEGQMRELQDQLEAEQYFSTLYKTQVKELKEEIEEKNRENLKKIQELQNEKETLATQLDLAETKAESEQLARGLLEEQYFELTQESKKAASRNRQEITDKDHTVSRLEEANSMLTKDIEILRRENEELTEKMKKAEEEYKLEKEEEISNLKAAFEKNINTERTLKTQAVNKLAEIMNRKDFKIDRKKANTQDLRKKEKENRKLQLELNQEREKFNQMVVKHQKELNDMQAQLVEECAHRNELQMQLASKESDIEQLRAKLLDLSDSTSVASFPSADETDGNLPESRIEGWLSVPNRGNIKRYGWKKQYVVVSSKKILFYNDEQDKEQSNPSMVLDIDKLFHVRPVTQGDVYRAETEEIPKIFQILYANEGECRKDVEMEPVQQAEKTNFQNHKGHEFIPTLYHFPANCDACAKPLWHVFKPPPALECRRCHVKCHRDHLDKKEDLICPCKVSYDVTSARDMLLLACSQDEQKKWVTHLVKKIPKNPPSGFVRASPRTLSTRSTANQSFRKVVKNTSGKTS

[5] = biological target: SRSF protein kinase 2 (Homo sapiens) (UniProt P78362); experiment: Inhibition of SRPK2 (unknown origin) at 1 uM by Ambit Kinomescan binding assay relative to control
[6] = biological target: DNA-PK/Ku70/Ku85 (Homo sapiens) (UniProt P78527+P12956+P13010); experiment: Inhibition of DNAPK ATP labeling site harbouring KGGSWIQEINVAEK in human A-375 cells at 5 uM by KiNativ Profiling analysis relative to control; type: cell-based
Summary of the method: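 Live A375 melanoma cells were treated with compound at 0.5 or 5 μM, then lysed. Lysates were labeled with a lysine-reactive ATP or ADP-biotin probe. The read-out was protection of each kinase probe-labeling site from labeling, relative to control.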

[7] = biological target: Fibroblast growth factor receptor 2 (Homo sapiens) (UniProt P21802); experiment: Inhibition of FGFR2 (unknown origin) at 1 uM by Ambit Kinomescan binding assay relative to control; values are per cent of control
Sequence of Fibroblast growth factor receptor 2 (Homo sapiens) (P21802 22-821 limits assumed): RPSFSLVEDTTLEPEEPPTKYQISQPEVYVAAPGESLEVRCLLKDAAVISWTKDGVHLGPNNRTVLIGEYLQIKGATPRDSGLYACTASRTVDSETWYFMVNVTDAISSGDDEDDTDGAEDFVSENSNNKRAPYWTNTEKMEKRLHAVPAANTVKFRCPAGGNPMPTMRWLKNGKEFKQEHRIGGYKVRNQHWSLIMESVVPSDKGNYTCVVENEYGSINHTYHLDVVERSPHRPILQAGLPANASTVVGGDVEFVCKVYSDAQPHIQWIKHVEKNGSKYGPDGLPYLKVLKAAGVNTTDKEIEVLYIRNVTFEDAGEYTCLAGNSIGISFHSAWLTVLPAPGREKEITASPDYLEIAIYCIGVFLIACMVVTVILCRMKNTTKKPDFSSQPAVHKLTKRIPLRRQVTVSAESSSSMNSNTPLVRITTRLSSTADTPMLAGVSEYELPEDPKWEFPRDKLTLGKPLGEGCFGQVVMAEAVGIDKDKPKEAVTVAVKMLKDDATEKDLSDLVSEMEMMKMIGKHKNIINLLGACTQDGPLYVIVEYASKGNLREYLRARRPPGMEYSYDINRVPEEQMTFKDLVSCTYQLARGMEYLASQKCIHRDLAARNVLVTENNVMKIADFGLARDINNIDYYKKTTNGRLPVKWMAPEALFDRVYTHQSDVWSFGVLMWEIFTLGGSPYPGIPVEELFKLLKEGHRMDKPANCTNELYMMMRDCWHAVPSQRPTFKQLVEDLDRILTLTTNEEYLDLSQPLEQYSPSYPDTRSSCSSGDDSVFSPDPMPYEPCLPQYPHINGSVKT

[8] = biological target: Serine/threonine-protein kinase 17B (Homo sapiens) (UniProt O94768); experiment: Inhibition of DRAK2 (unknown origin) at 10 uM by Ambit Kinomescan binding assay
Sequence of Serine/threonine-protein kinase 17B (Homo sapiens) (O94768 whole entry, the tested form may be a part): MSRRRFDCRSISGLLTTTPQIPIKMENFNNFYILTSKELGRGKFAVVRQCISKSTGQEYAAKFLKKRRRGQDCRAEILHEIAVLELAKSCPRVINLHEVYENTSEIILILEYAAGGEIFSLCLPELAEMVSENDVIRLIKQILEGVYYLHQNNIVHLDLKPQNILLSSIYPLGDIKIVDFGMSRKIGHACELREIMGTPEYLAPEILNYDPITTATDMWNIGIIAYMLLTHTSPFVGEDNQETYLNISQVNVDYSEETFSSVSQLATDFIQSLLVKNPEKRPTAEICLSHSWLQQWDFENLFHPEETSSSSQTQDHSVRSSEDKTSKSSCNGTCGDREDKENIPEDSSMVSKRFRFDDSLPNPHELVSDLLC

[9] = biological target: LIM domain kinase 1 (Homo sapiens) (UniProt P53667); experiment: Inhibition of LIMK1 (unknown origin) at 10 uM by Ambit Kinomescan binding assay
Sequence of LIM domain kinase 1 (Homo sapiens) (P53667 whole entry, looked up, the tested form may be a part): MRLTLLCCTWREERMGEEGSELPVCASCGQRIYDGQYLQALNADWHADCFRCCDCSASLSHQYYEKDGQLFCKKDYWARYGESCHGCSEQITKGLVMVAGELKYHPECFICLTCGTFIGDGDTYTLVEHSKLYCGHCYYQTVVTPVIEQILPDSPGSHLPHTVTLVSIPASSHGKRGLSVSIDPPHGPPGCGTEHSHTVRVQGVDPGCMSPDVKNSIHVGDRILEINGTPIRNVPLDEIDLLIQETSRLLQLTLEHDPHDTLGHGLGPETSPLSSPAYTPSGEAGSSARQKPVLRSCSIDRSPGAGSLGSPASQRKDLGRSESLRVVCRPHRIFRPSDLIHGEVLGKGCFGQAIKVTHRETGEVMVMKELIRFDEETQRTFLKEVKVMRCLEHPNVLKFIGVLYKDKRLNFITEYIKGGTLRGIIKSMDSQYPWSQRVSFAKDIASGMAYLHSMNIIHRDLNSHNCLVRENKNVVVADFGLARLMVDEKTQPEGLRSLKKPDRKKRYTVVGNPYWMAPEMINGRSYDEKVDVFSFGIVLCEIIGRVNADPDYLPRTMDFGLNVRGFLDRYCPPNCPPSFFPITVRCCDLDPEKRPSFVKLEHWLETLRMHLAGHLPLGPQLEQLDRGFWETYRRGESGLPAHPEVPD

[10] = biological target: MAP/microtubule affinity-regulating kinase 3 (Homo sapiens) (UniProt P27448); experiment: Inhibition of MARK3 (unknown origin) at 10 uM by Ambit Kinomescan binding assay
Sequence of MAP/microtubule affinity-regulating kinase 3 (Homo sapiens) (P27448 whole entry, looked up): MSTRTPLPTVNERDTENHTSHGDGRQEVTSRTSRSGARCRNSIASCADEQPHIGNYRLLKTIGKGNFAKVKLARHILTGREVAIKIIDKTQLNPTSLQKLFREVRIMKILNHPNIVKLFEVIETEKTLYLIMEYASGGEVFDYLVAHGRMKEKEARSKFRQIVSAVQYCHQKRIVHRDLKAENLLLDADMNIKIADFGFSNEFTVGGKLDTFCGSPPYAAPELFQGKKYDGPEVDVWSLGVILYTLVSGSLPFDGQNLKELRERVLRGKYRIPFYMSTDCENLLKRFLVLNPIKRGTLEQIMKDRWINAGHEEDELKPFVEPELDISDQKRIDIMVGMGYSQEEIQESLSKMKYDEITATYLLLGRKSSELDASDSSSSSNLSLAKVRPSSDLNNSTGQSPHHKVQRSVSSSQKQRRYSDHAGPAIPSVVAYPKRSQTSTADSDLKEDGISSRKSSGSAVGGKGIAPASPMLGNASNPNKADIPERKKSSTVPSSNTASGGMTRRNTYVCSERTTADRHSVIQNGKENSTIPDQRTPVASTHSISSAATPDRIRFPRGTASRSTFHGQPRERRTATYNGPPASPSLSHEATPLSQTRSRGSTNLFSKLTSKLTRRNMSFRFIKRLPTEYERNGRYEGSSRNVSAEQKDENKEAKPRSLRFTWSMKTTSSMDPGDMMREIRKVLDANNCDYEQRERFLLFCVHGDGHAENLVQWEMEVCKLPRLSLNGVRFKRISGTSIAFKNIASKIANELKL

[11] = biological target: T2, Serine/threonine-protein kinase Nek1 (Homo sapiens) (UniProt Q96PY6); experiment: Inhibition of NEK1 K2 labeling site in human Huh-7 cells at 10 uM by KiNativ Profiling analysis relative to control; type: cell-based
T2 sequence (whole entry): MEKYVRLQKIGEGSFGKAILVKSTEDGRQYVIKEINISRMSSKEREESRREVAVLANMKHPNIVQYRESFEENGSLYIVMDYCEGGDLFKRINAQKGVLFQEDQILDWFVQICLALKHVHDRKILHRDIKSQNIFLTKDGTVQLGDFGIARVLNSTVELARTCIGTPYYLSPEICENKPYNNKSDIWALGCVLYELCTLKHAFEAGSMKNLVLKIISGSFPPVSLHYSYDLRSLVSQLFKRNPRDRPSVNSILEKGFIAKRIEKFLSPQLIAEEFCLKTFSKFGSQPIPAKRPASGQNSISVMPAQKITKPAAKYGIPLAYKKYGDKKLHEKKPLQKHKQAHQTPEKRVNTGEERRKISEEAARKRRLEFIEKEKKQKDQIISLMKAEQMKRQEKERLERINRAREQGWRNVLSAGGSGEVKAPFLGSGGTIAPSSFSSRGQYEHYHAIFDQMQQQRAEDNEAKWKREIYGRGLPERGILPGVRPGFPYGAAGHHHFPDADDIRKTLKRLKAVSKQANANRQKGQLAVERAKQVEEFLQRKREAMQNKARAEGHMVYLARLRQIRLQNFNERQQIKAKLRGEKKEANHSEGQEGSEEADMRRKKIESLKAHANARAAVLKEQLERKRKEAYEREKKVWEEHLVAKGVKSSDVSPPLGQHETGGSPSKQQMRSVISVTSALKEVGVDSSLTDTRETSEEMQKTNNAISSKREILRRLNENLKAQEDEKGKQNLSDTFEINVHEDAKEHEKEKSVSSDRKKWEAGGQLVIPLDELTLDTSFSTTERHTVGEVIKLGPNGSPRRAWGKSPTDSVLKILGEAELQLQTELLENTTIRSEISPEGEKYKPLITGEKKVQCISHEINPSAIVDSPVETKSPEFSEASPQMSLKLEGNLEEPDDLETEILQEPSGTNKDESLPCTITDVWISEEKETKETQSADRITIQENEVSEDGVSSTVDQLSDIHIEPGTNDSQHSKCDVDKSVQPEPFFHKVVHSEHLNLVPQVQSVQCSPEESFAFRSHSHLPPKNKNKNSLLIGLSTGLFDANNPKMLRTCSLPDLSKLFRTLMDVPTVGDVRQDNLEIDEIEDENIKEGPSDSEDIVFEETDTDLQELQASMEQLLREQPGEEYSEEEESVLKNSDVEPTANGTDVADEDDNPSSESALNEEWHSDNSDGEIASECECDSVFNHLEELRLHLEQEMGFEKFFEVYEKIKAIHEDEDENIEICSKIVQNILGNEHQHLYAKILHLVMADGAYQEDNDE

[12] = Inhibition of TLK1/2 K2 labeling site in human Huh-7 cells at 10 uM by KiNativ Profiling analysis relative to control; details: condition cancer

CNc1cc(Oc2cc(C(=O)Nc3cc(N4CCN(C)CC4)cc(C(F)(F)F)c3)ccc2C)ncn1
inhibition [1]: 24.3% | inhibition at 1 µM [2]: -110% | inhibition [3]: 12.8% | inhibition [4]: -1%

CCN1CCN(Cc2ccc(NC(=O)c3ccc(C)c(/C=C/c4cnc5[nH]ccc5c4OC)c3)cc2C(F)(F)F)CC1
inhibition [5]: 76% | inhibition [6]: -8.9% | percent of control [7]: 5.4%

CCN1CCN(Cc2ccc(NC(=O)c3ccc(C)c(Oc4ccnc5[nH]ccc45)c3)cc2C(F)(F)F)CC1
inhibition [8]: inactive | inhibition [9]: inactive | inhibition [10]: inactive | inhibition [11]: -4.4% | inhibition at 10 µM [12]: -23.9%
